Where “and” joins values, the source holds several entries; their conditions need not be identical. Equal values may be shown once. Blank lines part the entries; values can stand above or below the molecule they belong to.
Experiments:
[1] = In vivo activity against murine M5076 tumor system at the dose of 50 mg/kg, activity expressed as TDS; 10/10; format: functional, Mus musculus
MX1 [2] = assay: In vivo activity against murine MX-1 tumor system at the dose of 75 mg/kg, activity expressed as body weight difference.; format: functional, Mus musculus
[3] = In vivo activity against murine M5076 tumor system at the dose of 50 mg/kg, activity expressed as KE; format: functional, Mus musculus
[4] = Effect of pH on the hydrolysis of pyridinium Moity in 0.05 M buffer concentration at the pH 8.0; format: ADME
Outline: (§1)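 Pyridinium salt in 0.05 M phosphate buffer, pH 6.0–8.0 (set by pH meter), ionic strength 0.25 M, 25 °C. Decrease in the pyridinium UV absorbance maximum followed over time to give pseudo-first-order kobs and half-life.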

[5] = Effect of pH on the hydrolysis of pyridinium Moity in 0.05 M buffer concentration at the pH 6.0; format: ADME; outline: as §1
L1210 [6] = assay: In vivo activity against murine L1210 tumor system at the dose of 25 mg/kg, activity expressed as TDS; 6/6; format: functional, Mus musculus
Outline: (§2)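 L1210 lymphocytic leukemia: ascitic fluid with ca. 10^6 cells injected ip into CD2F1 mice. Dosing started 24 h after inoculation and was repeated daily for five doses in total, from solutions or suspensions made fresh each day. Toxicity day survivors were scored on day 5. Body weight difference is day 5 minus day 1. %T/C is based on median survival time versus controls.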

[7] = Half life at the ionic strength 0.50 M NaCl; format: ADME
Outline: (§3)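 Pyridinium salt in 0.02 M phosphate buffer, pH 7.4, 25 °C, with NaCl varied 0.10–1.0 M. Loss of the pyridinium chromophore's UV absorbance maximum (conversion to pyridone) followed over time. Pseudo-first-order kobs and half-life derived from that decay.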

[8] = Effect of pH on the hydrolysis of pyridinium Moity in 0.05 M buffer concentration at the pH 6.5; format: ADME; outline: as §1
[9] = Effect of Ionic strength (0.10 M NaCl)on the hydrolysis of pyridinium Moity in 0.02 M buffer concentration, pH 7.4,25 degree C; format: ADME; outline: as §3
[10] = In vivo activity against murine M5076 tumor system at the dose of 25 mg/kg, activity expressed as %T/C.; format: functional, Mus musculus
Outline: (§4)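 M5076: ascitic fluid with ca. 10^6 cells inoculated ip into CD2F1 mice. Dosing started 24 h after inoculation and was then given every 4 days for four doses in total, from solutions or suspensions made fresh each day. Toxicity day survivors were scored on day 5. Body weight difference is day 14 minus day 1. %T/C is based on median survival time versus controls.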

[11] = Half life at the ionic strength 0.10 M NaCl; format: ADME; outline: as §3
MX1 [12] = assay: In vivo activity against murine MX-1 tumor system at the dose of 37.5 mg/kg, activity expressed as body weight difference.; format: functional, Mus musculus
[13] = In vivo activity against murine M5076 tumor system at the dose of 25 mg/kg, activity expressed as KE; format: functional, Mus musculus; outline: as §4
[14] = Half life at the pH 9.0; format: ADME; details: buffer
Outline: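 Bis-carbamate hydrolysis in acetonitrile–water (1:1) with 0.05 M borate buffer (boric acid–NaOH), pH 9.0, ionic strength 0.136 adjusted with KCl, 25 °C, thermostated. Loss of the bis-carbamate peak area was tracked by HPLC. k_obs is the slope of ln(area0/areat) vs time. Values are averages of two determinations.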

[15] = In vivo activity against murine M5076 tumor system at the dose of 36 mg/kg, activity expressed as KE; format: functional, Mus musculus; outline: as §4
L1210 [16] = assay: In vivo activity against murine L1210 tumor system at the dose of 36 mg/kg, activity expressed as KE; format: functional, Mus musculus; outline: as §2
[17] = In vivo activity against murine M5076 tumor system at the dose of 60 mg/kg, activity expressed as KE; format: functional, Mus musculus
[18] = Effect of pH on carbamate hydrolysis in 0.05 M buffer concentration at the pH 9.0, 25 degree C.; format: ADME
Outline: (§5)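 Bis-carbamate in acetonitrile–water (1:1; buffer added to a 0.5 mg/mL acetonitrile solution), 0.05 M buffer, ionic strength 0.136 (KCl), 25 ± 0.1 °C. Buffers: phosphate pH 2.0; citrate pH 3.0–3.5; succinate pH 4.0; acetate pH 5.0; phosphate pH 6.0–8.0; borate pH 9.0; carbonate pH 10.0. HPLC bis-carbamate peak-area loss, ln(area0/areat) vs time slope = kobs. Duplicates averaged.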

L1210 [19] = assay: In vivo activity against murine L1210 tumor system at the dose of 100 mg/kg, activity expressed as KE; format: functional, Mus musculus
P388 [20] = assay: In vivo activity against P388 Lymphocytic Leukemia in CD2F1 mice at the dose of 50 mg/kg, activity expressed as body weight difference; T-C; format: functional, Mus musculus
Outline: (§6)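 CD2F1 mice were inoculated with ascitic fluid holding ca. 10^6 P388 cells. Drug was given daily from 24 h after inoculation, from solutions or suspensions made fresh each day, some as a saline suspension. TDS is survivors/initial animals on day 5. BWD is body weight on day 5 minus day 1. %T/C compares median survival of treated and control mice.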

P388 [21] = assay: In vivo activity against P388 Lymphocytic Leukemia in CD2F1 mice at the dose of 400 mg/kg, activity expressed as TDS; 2/6; format: functional, Mus musculus; outline: as §6
P388 [22] = assay: In vivo activity against P388 Lymphocytic Leukemia in CD2F1 mice at the dose of 100 mg/kg, activity expressed as % T/C; format: functional, Mus musculus; outline: as §6
[23] = Half life at the pH 3.0; format: ADME; details: buffer; outline: as §5
[24] = In vivo activity against murine M5076 tumor system at the dose of 60 mg/kg, activity expressed as %T/C.; format: functional, Mus musculus
[25] = Effect of pH on carbamate hydrolysis in 0.05 M buffer concentration at the pH 2.0, 25 degree C.; format: ADME; outline: as §5
[26] = Half life at the pH 3.5; format: ADME; details: buffer; outline: as §5
L1210 [27] = assay: In vivo activity against murine L1210 tumor system at the dose of 36 mg/kg, activity expressed as TDS; 6/6; format: functional, Mus musculus; outline: as §2
[28] = Effect of phosphate buffer on carbamate hydrolysis in acetonitrile-water at the concentration of 0.025 M on pH 7.4, 25 degree C.; format: ADME
Outline: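 Bis-carbamate in acetonitrile–water (1:1), 25 ± 0.1 °C. Citrate buffer at pH 3.0 or phosphate buffer at pH 7.4, at 0.01, 0.025 or 0.05 M, ionic strength 0.136 (KCl). Kinetics followed by HPLC as the decrease in bis-carbamate peak area. The regression slope of ln(area0/areat) vs time gave pseudo-first-order kobs. Duplicates averaged.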

[29] = In vivo activity against murine M5076 tumor system at the dose of 21.6 mg/kg, activity expressed as body weight difference; T-C; format: functional, Mus musculus; outline: as §4
L1210 [30] = assay: In vivo activity against murine L1210 tumor system at the dose of 21.6 mg/kg, activity expressed as KE; format: functional, Mus musculus; outline: as §2
L1210 [31] = assay: In vivo activity against murine L1210 tumor system at the dose of 60 mg/kg, activity expressed as KE; format: functional, Mus musculus; outline: as §2
[32] = Effect of Ionic strength on carbamate hydrolysis in acetonitrile-water at 0.05 M buffer concentration, pH 7.4,25 degree C; format: ADME
Outline: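 Bis-carbamate in acetonitrile–0.05 M phosphate buffer (1:1), pH 7.4, 25 °C, at varied ionic strength. Loss of bis-carbamate HPLC peak area tracked over time. Pseudo-first-order kobs taken from the ln(area0/areat) vs time slope.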

K obs [4]: 0.052 min⁻¹ | K obs [5]: 0.0044 min⁻¹ | half-life [7]: 63.2 min | K obs [8]: 0.0153 min⁻¹ | K obs [9]: 0.024 min⁻¹ | half-life [11]: 29.1 min
SMILES: CC(C)NC(=O)OCc1c(COC(=O)NC(C)C)c(-c2cc[n+](C)c(F)c2)n2c1CCC2.[I-]
TDS [1]: 10 | BWD (MX1 [2]): 0.2 g | KE [3]: -1.59 | TDS (L1210 [6]): 6 | T/C [10]: 104% | BWD (MX1 [12]): 0.3 g | KE [13]: -1.98

half-life [14]: 54 min | K obs [18]: 0.0129 min⁻¹ | half-life [23]: 22.8 min | K obs [25]: 0.33 min⁻¹ | half-life [26]: 32.5 min | K obs [28]: 0.0134 min⁻¹
SMILES: CC(C)NC(=O)OCc1c(COC(=O)NC(C)C)c(-c2ccn(C)c(=O)c2)n2c1CCC2
KE [15]: -1.69 | KE (L1210 [16]): -0.86 | KE [17]: -1.79 | KE (L1210 [19]): -0.22 | BWD (P388 [20]): -0.6 g | TDS (P388 [21]): 2 | T/C (P388 [22]): 148% | T/C [24]: 114% | TDS (L1210 [27]): 6 | BWD [29]: 1.7 g | KE (L1210 [30]): -0.86 | KE (L1210 [31]): -0.5 | K obs [32]: 0.013 min⁻¹ and 0.0124 min⁻¹ and 0.008 min⁻¹
